High-throughput results: PubChem BioAssay, The Scripps Research Institute Molecular Screening Center
STAT3 activator: IL-6 driven STAT3 reporter potentiators, primary screen, U3A cells, luciferase, luminescence, MLSCN library. IL-6 STAT3-luciferase reporter; 100% = signal with IL-6 EC80 alone. activation (% of control), % at 5.6 µM. 190,000 compounds, 0.91% hits;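 active means activation above the screen-wide mean of compound activation plus 3 SD, cut at about 130% in these data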;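 further: 0% = background luminescence of wells with medium and substrate only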
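Material: STAT3-luciferase reporter U3A cells. Controls: IL-6-treated wells, 100% activation. Read-out: % activation versus median of IL-6-stimulated wells. Probe or stimulus: IL-6 stimulus at 33 ng/mL final. Timing: compound 1 h, then IL-6 6 h at 37 °C. Signal: reporter luminescence signal.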
STAT1 act: STAT1 signaling activators, primary screen, cell-based, HTS, luciferase reporter | activation (% of control), % at 5.5 µM | NIH 3T3 STAT1-luciferase reporter, IFN-gamma, luminescence; 100% = IFN-gamma alone, no compound | AID 932, 2007 | 200,000 compounds, 2.6% hits;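 active means activation above the screen-wide mean activation plus 3 SD, cut at about 130% in these data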;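 further: raw ratio to IFN-gamma control signal so 100% means no change and 0% no light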
STAT1 inh: STAT1 signaling inhibitors, primary screen, cell-based, HTS, luciferase reporter; 200,000 compounds, 0.35% hits; AID 920, 2007; NIH 3T3 STAT1-luciferase reporter, IFN-gamma, luminescence; inhibition, % at 5.5 µM;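 active means inhibition above a set limit, the mean inhibition across all tested compounds plus 3 SD, cut at about 34% in these data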;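 further: 0% = IFN-gamma with DMSO and 100% = IFN-gamma with 300 µM nifuroxazide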
STAT3 inh: IL-6 driven STAT3 reporter inhibitors, primary screen, U3A cells, luciferase, luminescence, MLSCN library; IL-6 STAT3-luciferase reporter; host cell line lacks STAT1; inhibition, % at 5.5 µM; 190,000 compounds, 0.89% hits; AID 862, 2007;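 active means inhibition above the mean inhibition across all screened compounds plus 3 SD, cut at about 44% in these data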;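 further: 0% = DMSO only wells and 100% = 100 µM nifuroxazide control wells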
STAT1 activ conf: STAT1 signaling activators, confirmation, cell-based, HTS, luciferase reporter | 1,200 compounds, 97% hits | NIH 3T3 STAT1-luciferase reporter, IFN-gamma potentiation, luminescence; 100% = IFN-gamma EC80 alone, no compound | shares compounds with STAT1 act | activation (% of control), % at 5.7 µM;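 active means activation above a set limit carried over from the earlier primary STAT1 screen, cut at about 140% in these data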;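 further: simple ratio to median IFN-gamma plus DMSO wells so 0% means no light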
NFkB act STAT1ct: NF-kB reporter activators, TNF-alpha stimulated, counter-screen for STAT1 activator project, cell-based, HEK293T, luciferase luminescence; shares compounds with STAT1 act; 100% = TNF-alpha with vehicle only; activation (% of control), % at 5.7 µM; 1,200 compounds, 43% hits; AID 1306, 2008;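 active means activation above the mean of solvent-only control wells plus 3 SD, set per campaign, cut at about 130% in these data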;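 further: TNF-alpha given at a submaximal dose yielding about 80% of full reporter signal; values are well signal over median control so 100% means no change and 0% no light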
STAT3 act STAT1c: STAT3 reporter activation by STAT1 hits, confirmation, counter-screen for STAT1 activator project, U3A cells, luciferase, luminescence | shares compounds with STAT1 act | activation (% of control), % at 5.7 µM | 1,200 compounds, 46% hits | IL-6; cells lack STAT1; 100 = IL-6 alone, no compound effect;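 active means activation above the solvent-only control well mean plus 3 SD, set per plate batch, cut at about 110% in these data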;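 further: 0% = no luminescence and 100% = median IL-6 plus DMSO wells; higher means more STAT3 reporter activation so hits are non-selective activators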
Numbers without * were called inactive; x = not tested or not shown. A selection: hits, their analogues and other compounds. The true share with any hit is near 4.3%.

SMILES | STAT3 activator | STAT1 act | STAT1 inh | STAT3 inh | STAT1 activ conf | NFkB act STAT1ct | STAT3 act STAT1c
CCCCc1ccc(-c2ccc(Br)cc2)nc1 | 85 | 155* | -65 | 20 | 223* | 126 | 97
CCSc1ncc(/C=N/Nc2ccc([N+](=O)[O-])cc2)n1C | 100 | 162* | -68 | 6 | 196* | 149* | 102
Cc1[nH]n2c(=O)c3c(nc2c1-c1ccc(F)cc1)CCCC3 | 97 | 99 | -1 | 8 | x | x | x
Cc1nn(-c2ccccc2)c(C)c1/C=N/Nc1nc2ccccc2[nH]1 | 88 | 204* | -116 | 17 | 289* | 124 | 108
O=C(O)/C=C\C(=O)Nc1ccccc1C#Cc1ccc(Br)cc1 | 111 | 159* | -65 | -2 | 131* | 130 | 95
CCOC(=O)/C(=C/C=C1\Sc2ccccc2N1CC)C(C)=O | 83 | 104 | -5 | 21 | x | x | x
Cc1cccc(C)c1Nc1nc2ccccc2o1 | 104 | 100 | 1 | -5 | x | x | x
COc1ccc(C(=O)/C=C/Nc2cccc(C)n2)cc1OC | 101 | 171* | -86 | 1 | 209* | 130 | 108
NC(=O)c1ccccc1NC(=O)Nc1ccc(F)c(Cl)c1 | 82 | 102 | -4 | 25 | x | x | x
NC(=O)c1ccccc1 | 102 | 100 | -2 | -1 | x | x | x
CCCc1ccc(-c2cc(NC(=O)CSc3nnc(N)s3)n(-c3ccccc3)n2)cc1 | 109 | 159* | -65 | -16 | 189* | 134* | 111*
CCCCNc1nc(N)nc(-c2cc(Cl)ccc2O)n1 | 110 | 178* | -89 | -7 | 230* | 145* | 154*
CC(C)N1C(=O)CSC1c1ccc(Br)cc1 (stereo unspecified) | 96 | 96 | 4 | 7 | x | x | x
O=C(NC1=NCCS1)c1sc2cc(F)ccc2c1Cl | 117 | 172* | -79 | -13 | 209* | 131 | 150*
Cc1cc(C(=O)NCCC2=CCCCC2)c(C)o1 | 93 | 155* | -47 | 12 | 181* | 120 | 110
C#CCSc1nc(-c2cccs2)ccc1C#N | 112 | 102 | -2 | -12 | x | x | x
CC(C)COC(=O)Cn1cnc2ccc(Br)cc2c1=O | 98 | 103 | -3 | 4 | x | x | x
Cc1ccc(C(=O)N2C(CC(=O)Nc3ccc(Cl)cc3)C(=O)NC3CCCCC32)cc1 (stereo unspecified) | 102 | 95 | 4 | 5 | x | x | x
O=C(O)/C=C\C(=O)N1CCc2ccccc21 | 112 | 92 | 9 | -8 | x | x | x
COc1ccc(-n2cccc2/C=C2/NC(=O)N(c3cccc(Cl)c3)C2=O)cc1 | 106 | 111 | -13 | -3 | x | x | x
c1ccc(OCCSc2nnnn2-c2ccccc2)cc1 | 100 | 160* | -66 | 4 | 204* | 123 | 117*
Clc1ccc(-c2cn3c(n2)-c2ccccc2C3)cc1Cl | 115 | 196* | -105 | -24 | 258* | 134* | 135*
COc1ccc2oc(=Nc3ccccc3)c(-c3nc4ccccc4[nH]3)cc2c1 | 130 | 161* | -68 | -27 | 164* | 124 | 138*
CC(=O)Nc1ccc(N=Nc2ccc(O)cc2)cc1 | 93 | 152* | -59 | 6 | 155* | 124 | 111*
CCCN(CC1CCCO1)C(=O)CCc1nnc(-c2cc(C)on2)o1 (stereo unspecified) | 109 | 106 | -8 | -5 | x | x | x
SMILES | STAT3 activator | STAT1 act | STAT1 inh | STAT3 inh | STAT1 activ conf | NFkB act STAT1ct | STAT3 act STAT1c
COc1ccc(NC(=O)COC(=O)Cc2c(F)cccc2Cl)cc1OC | 93 | 91 | 8 | 12 | x | x | x
CNc1nc(-c2ccc3c(c2)CCN3C(=O)c2ccccc2F)cs1 | 85 | 159* | -67 | 20 | 215* | 143* | 96
COc1ccc(-c2cc(-c3ccc(OC)cc3)[nH]n2)cc1 | 89 | 151* | -56 | 15 | 162* | 123 | 94
COc1ccc(C2=NN(C(C#N)c3ccc(OC)cc3)C(c3ccccc3)C2)cc1 (stereo unspecified) | 100 | 172* | -80 | 1 | 128 | 129 | 100
COc1ccccc1/C=N/N1C(=O)C2C3C=CC(CC3)C2C1=O (stereo unspecified) | 107 | 102 | -3 | -6 | x | x | x
O=C(/C(C=Nc1ccc(F)cc1)=C(/O)c1ccco1)C(F)(F)F | 85 | 151* | -57 | 20 | 162* | 117 | 109
Cc1nn(Cc2ccccc2Cl)c(Cl)c1C(=O)NCCc1ccccc1 | 105 | 173* | -82 | -5 | 193* | 120 | 141*
COc1ccc(OC)c2c1sc(=NC(=O)C(C)(C)C)n2C | 93 | 104 | -4 | 14 | x | x | x
COc1cccc2cc(C(N)=O)oc12 | 100 | 111 | -14 | 11 | x | x | x
O=C(CSc1cccc(C(F)(F)F)c1)Nc1cc(S(=O)(=O)N2CCCC2)ccc1Cl | 100 | 104 | -5 | -3 | x | x | x
Cc1ccc(-c2csc(NC(=O)CN3C(=O)CCC3=O)n2)cc1 | 86 | 102 | -2 | 18 | x | x | x
Cc1ccc(NC(=O)COc2ccccc2C=O)cc1Cl | 107 | 200* | -113 | -4 | 209* | 137* | 109
CC(=Nc1ccccc1)c1sc2ccccc2c1O | 124 | 190* | -99 | -23 | 228* | 133* | 150*
COc1cccc(C(=O)CN(C(=O)c2ccc(Cl)cc2Cl)N2C(=O)c3ccccc3C2=O)c1 | 108 | 109 | -10 | -9 | x | x | x
C=CCN1C(=O)c2cccc3c(N4CCCCC4)ccc(c23)C1=O | 95 | 126 | -30 | 8 | x | x | x
N#CCc1ccc(NC(=O)/C=C/c2ccc([N+](=O)[O-])o2)cc1 | 83 | 312* | -231 | 23 | 130* | 155* | 102
CCOc1ccc2nc(NC(=O)Nc3cccs3)sc2c1 | 89 | 184* | -92 | 12 | 253* | 149* | 121*
COc1ccc(C2=C(SC)CC2=NC(C)(C)C)cc1 | 104 | 108 | -9 | -5 | x | x | x
O=Cc1ccc(OCC(=O)Nc2ccccc2C(F)(F)F)cc1 | 105 | 104 | -7 | -1 | x | x | x
Cc1cc2cc(CCNC(=O)c3cccs3)c(=O)[nH]c2cc1C | 103 | 151* | -57 | -3 | 176* | 131 | 96
CCCCOC(=O)Nc1nc2ccccc2s1 | 79 | 153* | -58 | 28 | 213* | 133 | 105
CC(C)c1ccc(C(=O)NCCCN(C)C)cc1 | 97 | 94 | 7 | 3 | x | x | x
COC(=O)c1ccc([N+](=O)[O-])cc1N1C(=O)C2C3CCC(C3)C2C1=O (stereo unspecified) | 102 | 99 | 0 | 0 | x | x | x
